Data from ChEMBL document CHEMBL4665830, “Self-Adjuvanting Cancer Vaccines from Conjugation-Ready Lipid A Analogues and Synthetic Long Peptides” (J Med Chem, 2020).
Active and inactive are the calls of the source. No cut-off for these calls is given here. Where a SMILES comes first, the peptide text is derived from it. [ ]: non-standard residue; d: D form. The star is where a group is joined. X1 = CCCCCCCCCCC[C@H](CC(=O)N[C@H]1[C@H](OC[C@H](NC(=O)C[C@@H](CCCCCCCCCCC)OC(=O)CCCCCCCCC)C(=O)O)O[C@H](CNC(=O)COCCOCCOCCNC(=O)CCCN2C(=O)CC(*)C2=O)[C@@H](OP(=O)(O)O)[C@@H]1OC(=O)C[C@@H](CCCCCCCCCCC)OC(=O)CCCCCCCCC)OC(=O)CCCCCCCCC; X2 = CCCCCCCCCCC[C@H](CC(=O)N[C@H]1[C@H](OC[C@H](NC(=O)C[C@@H](CCCCCCCCCCC)OC(=O)CCCCCCCCC)C(=O)O)O[C@H](COC(=O)COCCOCCOCCNC(=O)CCCN2C(=O)CC(*)C2=O)[C@@H](OP(=O)(O)O)[C@@H]1OC(=O)C[C@@H](CCCCCCCCCCC)OC(=O)CCCCCCCCC)OC(=O)CCCCCCCCC; Mpa = O=C(O)CCS

Tests used:
[1] = biological target: T1, Toll-like receptor 4 (Mus musculus) (UniProt Q9QUK6); test: Activation of TLR4 in C57BL/6 mouse dendritic cells assessed as induction of IL-12p40 secretion at 0.098 to 100 nM incubated for 24 hrs by ELISA; conditions: Dendritic cell, dose nM 0.098-100, time 24.0 hrs
T1 sequence (whole entry): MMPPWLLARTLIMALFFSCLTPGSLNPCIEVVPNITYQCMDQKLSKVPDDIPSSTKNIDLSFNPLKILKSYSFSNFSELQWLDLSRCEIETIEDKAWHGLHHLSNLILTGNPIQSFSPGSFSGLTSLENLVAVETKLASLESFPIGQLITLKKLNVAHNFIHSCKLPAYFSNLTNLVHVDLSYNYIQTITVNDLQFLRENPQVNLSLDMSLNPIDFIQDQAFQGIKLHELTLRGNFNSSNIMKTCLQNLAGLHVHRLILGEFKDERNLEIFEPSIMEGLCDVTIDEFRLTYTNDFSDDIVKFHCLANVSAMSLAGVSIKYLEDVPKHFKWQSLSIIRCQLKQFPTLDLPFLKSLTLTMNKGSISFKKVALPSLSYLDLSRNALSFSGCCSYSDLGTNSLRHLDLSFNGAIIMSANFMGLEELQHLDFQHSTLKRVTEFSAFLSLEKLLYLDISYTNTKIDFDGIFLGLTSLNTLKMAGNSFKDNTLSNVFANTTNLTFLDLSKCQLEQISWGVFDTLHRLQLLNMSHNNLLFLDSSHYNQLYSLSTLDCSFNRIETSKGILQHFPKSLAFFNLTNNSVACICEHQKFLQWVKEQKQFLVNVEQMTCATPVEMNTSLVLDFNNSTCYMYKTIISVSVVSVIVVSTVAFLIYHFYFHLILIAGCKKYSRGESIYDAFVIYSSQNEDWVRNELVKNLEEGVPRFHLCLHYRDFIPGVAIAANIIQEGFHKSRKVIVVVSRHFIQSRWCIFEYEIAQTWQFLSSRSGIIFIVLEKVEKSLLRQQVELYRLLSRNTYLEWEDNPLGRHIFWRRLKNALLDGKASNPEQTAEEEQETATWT
Procedure, shortened: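 D1 cells (immature spleen-derived DC line, C57BL/6 H-2b), 50 000 per well in R1-supplemented IMDM, given an equal volume of 2x compound in medium (500 μM DMSO stocks, sonicated 15 min). Incubated 24 h at 37 °C; IL-12p40 in supernatant measured by ELISA. MPLA served as TLR4 control; unconjugated peptide as negative control.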

B3Z = test: Induction of T-cell activation in SIINFEKL-specific mouse B3Z cells at 0.875 to 7 uM by colorimetry based in-vitro antigen presentation assay; assay type: functional; conditions: dose microM 0.875-7
Mus musculus [2] = test: Induction of T-cell activation in C57BL/6 mouse assessed as induction of SIINFEKL-specific T-cell responses in blood at 5 nmol dosed intradermally; assay type: functional, organism-based
Mus musculus [3] = test: Induction of T-cell activation in C57BL/6 mouse assessed as induction of SIINFEKL-specific T-cell responses in inguinal lymph nodes at 5 nmol dosed intradermally followed by booster dose after 14 days and measured after 8 days; assay type: functional, organism-based; conditions: time 22.0 day
Mus musculus [4] = test: Induction of T-cell activation in C57BL/6 mouse assessed as induction of differentiation into memory CD127+/KLRG1low responses at 5 nmol dosed intradermally followed by booster dose after 14 days and measured after 7 days; assay type: functional, organism-based; conditions: time 21.0 day
Mus musculus [5] = test: Induction of T-cell activation in C57BL/6 mouse assessed as induction of specific killing of the SIINFEKL-loaded target cells in spleen at 5 nmol dosed intradermally followed by booster dose after 14 days and 1 week later injection of cells loaded with SIINFEKL peptide and measured after 18 hrs post last dose by CFSE staining based flow cytometric analysis; assay type: functional, organism-based; conditions: time 21.0 day
Mus musculus [6] = test: Induction of T-cell activation in C57BL/6 mouse assessed as induction of SIINFEKL-specific T-cell responses in spleen at 5 nmol dosed intradermally followed by booster dose after 14 days and measured after 8 days; assay type: functional, organism-based; conditions: time 22.0 day
Mus musculus [7] = test: Induction of T-cell activation in C57BL/6 mouse assessed as induction of SIINFEKL-specific T-cell responses in blood at 5 nmol dosed intradermally followed by booster dose after 14 days and measured after 7 days; assay type: functional, organism-based; conditions: time 21.0 day
Mus musculus [8] = test: Induction of T-cell activation in C57BL/6 mouse assessed as induction of differentiation into effector memory T cells at 5 nmol dosed intradermally followed by booster dose after 14 days and measured after 7 days; assay type: functional, organism-based; conditions: time 21.0 day
Mus musculus [9] = test: Induction of T-cell activation in C57BL/6 mouse assessed as increase in SIINFEKL-specific CD8+ T cells level in inguinal lymph nodes at 5 nmol dosed intradermally followed by booster dose after 14 days and 1 week later injection of cells loaded with SIINFEKL peptide and measured after 18 hrs post last dose by CFSE staining based flow cytometric analysis; assay type: functional, organism-based; conditions: time 21.0 day

## CCCCCCCCCCC[C@@H](O)CC(=O)N[C@@H]1[C@@H](OC(=O)C[C@H](O)CCCCCCCCCCC)[C@H](O)[C@@H](CO[C@@H]2O[C@H](CO)[C@@H](OP(=O)(O)O)[C@H](OC(=O)C[C@@H](CCCCCCCCCCC)OC(=O)CCCCCCCCC)[C@H]2NC(=O)C[C@@H](CCCCCCCCCCC)OC(=O)CCCCCCCCC)O[C@H]1O
[1]; filed as activator
  Activity: Active

## CCCCCCCCCCC[C@H](CC(=O)N[C@H]1[C@H](OC[C@H](NC(=O)C[C@@H](CCCCCCCCCCC)OC(=O)CCCCCCCCC)C(=O)O)O[C@H](CNC(=O)COCCOCCOCCNC(C)=O)[C@@H](OP(=O)(O)O)[C@@H]1OC(=O)C[C@@H](CCCCCCCCCCC)OC(=O)CCCCCCCCC)OC(=O)CCCCCCCCC
[1]; filed as activator
  Activity: Active

## CCCCCCCCCCC[C@H](CC(=O)N[C@H]1[C@H](OC[C@H](NC(=O)C[C@@H](CCCCCCCCCCC)OC(=O)CCCCCCCCC)C(=O)O)O[C@H](CO)[C@@H](OP(=O)(O)O)[C@@H]1OC(=O)C[C@@H](CCCCCCCCCCC)OC(=O)CCCCCCCCC)OC(=O)CCCCCCCCC
B3Z
  Activity: Active
[1]; filed as activator
  Activity: Active
Mus musculus [2]
  Activity: Active

## CCCCCCCCCCC[C@H](CC(=O)N[C@H]1[C@H](OC[C@H](NC(=O)C[C@@H](CCCCCCCCCCC)OC(=O)CCCCCCCCC)C(=O)O)O[C@H](COC(=O)CCCCCCCCCCNC(C)=O)[C@@H](OP(=O)(O)O)[C@@H]1OC(=O)C[C@@H](CCCCCCCCCCC)OC(=O)CCCCCCCCC)OC(=O)CCCCCCCCC
[1]
  Activity: inactive

## CCCCCCCCCCC[C@H](CC(=O)N[C@H]1[C@H](OC[C@H](NC(=O)C[C@@H](CCCCCCCCCCC)OC(=O)CCCCCCCCC)C(=O)O)O[C@H](COC(=O)COCCOCCOCCNC(C)=O)[C@@H](OP(=O)(O)O)[C@@H]1OC(=O)C[C@@H](CCCCCCCCCCC)OC(=O)CCCCCCCCC)OC(=O)CCCCCCCCC
[1]; filed as activator
  Activity: Active

## CCCCCCCCCCC[C@H](CC(=O)N[C@H]1[C@H](OC[C@H](NC(=O)C[C@@H](CCCCCCCCCCC)OC(=O)CCCCCCCCC)C(=O)O)O[C@H](CNC(=O)COCCOCCOCCNC(=O)CCCN2C(=O)CC(SCCC(=O)N[C@@H](CC(=O)O)C(=O)N[C@@H](CCC(=O)O)C(=O)N[C@H](C(=O)N[C@@H](CO)C(=O)NCC(=O)N[C@@H](CC(C)C)C(=O)N[C@@H](CCC(=O)O)C(=O)N[C@@H](CCC(N)=O)C(=O)N[C@@H](CC(C)C)C(=O)N[C@@H](CCC(=O)O)C(=O)N[C@@H](CO)C(=O)N[C@H](C(=O)N[C@H](C(=O)N[C@@H](CC(N)=O)C(=O)N[C@@H](Cc3ccccc3)C(=O)N[C@@H](CCC(=O)O)C(=O)N[C@@H](CCCCN)C(=O)N[C@@H](CC(C)C)C(=O)N[C@@H](C)C(=O)N[C@@H](C)C(=O)N[C@@H](C)C(=O)N[C@@H](C)C(=O)N[C@@H](C)C(=O)N[C@@H](CCCCN)C(N)=O)[C@@H](C)CC)[C@@H](C)CC)C(C)C)C2=O)[C@@H](OP(=O)(O)O)[C@@H]1OC(=O)C[C@@H](CCCCCCCCCCC)OC(=O)CCCCCCCCC)OC(=O)CCCCCCCCC (stereo not given in full) ([Mpa](X1)DEVSGLEQLESIINFEKLAAAAAK-NH2)
B3Z
  Activity: Active
Mus musculus [3]
  Activity: Active
Mus musculus [4]
  Activity: Active
Mus musculus [5]
  Activity: Active
[1]
  Activity: inactive
Mus musculus [6]
  Activity: Active
Mus musculus [7]
  Activity: Active
Mus musculus [8]
  Activity: Active
Mus musculus [9]
  Activity: Active
Mus musculus [2]
  Activity: Active

## CCCCCCCCCCC[C@H](CC(=O)N[C@H]1[C@H](OC[C@H](NC(=O)C[C@@H](CCCCCCCCCCC)OC(=O)CCCCCCCCC)C(=O)O)O[C@H](COC(=O)COCCOCCOCCNC(=O)CCCN2C(=O)CC(SCCC(=O)N[C@@H](CC(=O)O)C(=O)N[C@@H](CCC(=O)O)C(=O)N[C@H](C(=O)N[C@@H](CO)C(=O)NCC(=O)N[C@@H](CC(C)C)C(=O)N[C@@H](CCC(=O)O)C(=O)N[C@@H](CCC(N)=O)C(=O)N[C@@H](CC(C)C)C(=O)N[C@@H](CCC(=O)O)C(=O)N[C@@H](CO)C(=O)N[C@H](C(=O)N[C@H](C(=O)N[C@@H](CC(N)=O)C(=O)N[C@@H](Cc3ccccc3)C(=O)N[C@@H](CCC(=O)O)C(=O)N[C@@H](CCCCN)C(=O)N[C@@H](CC(C)C)C(=O)N[C@@H](C)C(=O)N[C@@H](C)C(=O)N[C@@H](C)C(=O)N[C@@H](C)C(=O)N[C@@H](C)C(=O)N[C@@H](CCCCN)C(N)=O)[C@@H](C)CC)[C@@H](C)CC)C(C)C)C2=O)[C@@H](OP(=O)(O)O)[C@@H]1OC(=O)C[C@@H](CCCCCCCCCCC)OC(=O)CCCCCCCCC)OC(=O)CCCCCCCCC (stereo not given in full) ([Mpa](X2)DEVSGLEQLESIINFEKLAAAAAK-NH2)
B3Z
  Activity: Active
Mus musculus [3]
  Activity: Active
Mus musculus [4]
  Activity: Active
[1]; filed as activator
  Activity: Active
Mus musculus [6]
  Activity: Active
Mus musculus [7]
  Activity: Active
Mus musculus [8]
  Activity: Active
Mus musculus [2]
  Activity: Active
